In ChEMBL document CHEMBL3232911, “Imidazolylchromanones containing non-benzylic oxime ethers: synthesis and molecular modeling study of new azole antifungals selective against Cryptococcus gattii” (2014):

Legend:
Aspergillus fumigatus = experiment: Antifungal activity against Aspergillus fumigatus assessed as total growth inhibition by micro-broth dilution method; assay type: functional
Procedure, shortened: (§1)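 Broth microdilution following CLSI methods for yeasts and filamentous fungi. Compounds dissolved in DMSO, serially diluted in growth medium, inoculum added, incubation at 35 °C. MIC taken as the lowest concentration giving total inhibition of fungal growth. Testing done in triplicate.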

Candida albicans = experiment: Antifungal activity against Candida albicans assessed as total growth inhibition by micro-broth dilution method; assay type: functional; procedure, shortened: as §1
Exophiala dermatitidis = experiment: Antifungal activity against Exophiala dermatitidis assessed as total growth inhibition by micro-broth dilution method; assay type: functional; procedure, shortened: as §1
[1] = system: Cryptococcus gattii species complex; experiment: Antifungal activity against Cryptococcus gattii assessed as total growth inhibition by micro-broth dilution method; assay type: functional, Cryptococcus bacillisporus; procedure, shortened: as §1

| Compound | MIC (Aspergillus fumigatus) [µg/mL] | MIC (Candida albicans) [µg/mL] | MIC (Exophiala dermatitidis) [µg/mL] | MIC [1] [µg/mL] |
| --- | --- | --- | --- | --- |
| OC(Cn1cncn1)(Cn1cncn1)c1ccc(F)cc1F [FLUCONAZOLE] | > 64 | 2 | > 64 | > 64 |
| Clc1ccc(OCCO/N=C2\c3ccccc3OCC2n2ccnc2)c(Cl)c1.O=[N+]([O-])O (racemic) | 64 | > 64 | 128 | 2 |
| CCC(C)n1ncn(-c2ccc(N3CCN(c4ccc(OCC5COC(Cn6cncn6)(c6ccc(Cl)cc6Cl)O5)cc4)CC3)cc2)c1=O (stereo unspecified) [ITRACONAZOLE] | 4 | 0.25 | 0.5 | 0.5 |
| Fc1ccc(OCCO/N=C2\c3ccccc3OCC2n2ccnc2)cc1.O=[N+]([O-])O (racemic) | 64 | > 64 | 128 | 4 |
| Clc1ccc(OCCO/N=C2\c3ccccc3OCC2n2ccnc2)cc1.O=[N+]([O-])O (racemic) | 64 | > 64 | 64 | 4 |
| Fc1cccc(OCCO/N=C2\c3ccccc3OCC2n2ccnc2)c1.O=[N+]([O-])O (racemic) | 64 | > 64 | 64 | 2 |
| Clc1cccc(OCCO/N=C2\c3ccccc3OCC2n2ccnc2)c1.O=[N+]([O-])O (racemic) | 32 | > 64 | 64 | 0.5 |
| O=[N+]([O-])O.c1ccc(OCCO/N=C2\c3ccccc3OCC2n2ccnc2)cc1 (racemic) | 32 | > 64 | 128 | 2 |
| O/N=C1\c2ccccc2OCC1n1ccnc1 (stereo unspecified) | > 64 | > 64 | > 128 | > 64 |
